Data from ChEMBL document CHEMBL1123665, “Substituted (aryloxy)alkanoic acids as antagonists of slow-reacting substance of anaphylaxis” (J Med Chem, 1987).
Calls of active or inactive are those of the source. The rule behind the calls is not given here.

Key:
Cavia porcellus [1] = assay: In vivo inhibition of leukotriene-induced bronchoconstriction in guinea pigs following 10 mg/kg i.v. administration.; format: functional; details: route intravenous
Procedure, shortened: (§1)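 Male Hartley guinea pigs (400–600 g) were anesthetized with urethane 2 g/kg i.p. and given propranolol 0.1 mg/kg i.v. 5 min before challenge. After succinylcholine 1.2 mg/kg i.v., animals were ventilated at 40 breaths/min with 4.0 cm3 stroke volume. Drug (10 mg/kg) or vehicle went via jugular cannula 30 s before LTE 25 μg/kg i.v. Tracheal pressure change gave % inhibition (3 control, 5 treated).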

Cavia porcellus [2] = assay: In vivo inhibition of leukotriene-induced bronchoconstriction in guinea pigs, was determined, by administering compound by aerosol route, after 17 min; format: functional, organism-based
Procedure, shortened: (§2)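 Duration of aerosol protection was measured in anesthetized, propranolol-pretreated male guinea pigs. Each inhaled a 1% neutralized aqueous drug solution by ultrasonic nebulizer for 5 min. LTE i.v. challenge followed after 30 s or 5, 10, 30, 60 or 90 min. Tracheal pressure change gave % inhibition (3 control, 5 treated). Duration is the time at which inhibition fell to 40%.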

[3] = target: Cysteinyl leukotriene receptor (Cavia porcellus); assay: In vitro inhibition of SRS-A-induced contractions in guinea pig ileum
Cavia porcellus [4] = assay: In vivo inhibition of leukotriene-induced bronchoconstriction in guinea pigs, was determined, by administering compound by aerosol route, after 15 min; format: functional, organism-based; procedure, shortened: as §2
Cavia porcellus [5] = species on record: Cavia porcellus; assay: Inhibitory potency against platelet activating factor (PAF) induced bronchoconstriction in guinea pigs.; format: functional, organism-based
Procedure, shortened: (§3)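 Anesthetized male guinea pigs were pretreated with propranolol 0.1 mg/kg i.v. and monitored by tracheal pressure. Maximally constrictory i.v. challenges were LTC 50 μg/kg, LTD 50 μg/kg, LTE 25 μg/kg, PAF 10 μg/kg and histamine 50 μg/kg. Dosing, group sizes and % inhibition calculation were otherwise as for the LTE protocol.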

Cavia porcellus [6] = species on record: Cavia porcellus; assay: Inhibitory potency against leukotriene E4 (LTE) induced bronchoconstriction in guinea pigs.; format: functional, organism-based; procedure, shortened: as §3
Cavia porcellus [7] = species on record: Cavia porcellus; assay: Inhibitory potency against histamine induced bronchoconstriction in guinea pigs.; format: functional, organism-based; procedure, shortened: as §3
Cavia porcellus [8] = species on record: Cavia porcellus; assay: Inhibitory potency against leukotriene D4 (LTD) induced bronchoconstriction in guinea pigs.; format: functional, organism-based; procedure, shortened: as §3
Cavia porcellus [9] = species on record: Cavia porcellus; assay: Inhibitory potency against leukotriene C4 (LTC) induced bronchoconstriction in guinea pigs.; format: functional, organism-based; procedure, shortened: as §3
Cavia porcellus [10] = assay: In vivo inhibition of leukotriene-induced bronchoconstriction in guinea pigs, was determined, by administering compound by aerosol route, after 37 min; format: functional, organism-based; procedure, shortened: as §2
Cavia porcellus [11] = assay: In vivo inhibition of leukotriene-induced bronchoconstriction in guinea pigs, was determined, by administering 10 mg/kg of compound intravenously.;This compound caused bronchoconstriction; bc = Compound caused bronchoconstriction; format: functional, organism-based; parameters: dose 10 mg/kg; procedure, shortened: as §1
Cavia porcellus [12] = assay: In vivo inhibition of leukotriene-induced bronchoconstriction in guinea pigs, was determined, by administering compound by aerosol route, after 49 min; format: functional, organism-based; procedure, shortened: as §2
Cavia porcellus [13] = assay: In vivo inhibition of leukotriene-induced bronchoconstriction in guinea pigs, was determined, by administering compound by aerosol route, after 25 min; format: functional, organism-based; procedure, shortened: as §2
Cavia porcellus [14] = assay: In vivo inhibition of leukotriene-induced bronchoconstriction in guinea pigs, was determined, by administering compound by aerosol route, after 55 min; format: functional, organism-based; procedure, shortened: as §2
Cavia porcellus [15] = assay: In vivo inhibition of leukotriene-induced bronchoconstriction in guinea pigs, was determined, by administering compound by aerosol route, after 46 min; format: functional, organism-based; procedure, shortened: as §2
Cavia porcellus [16] = assay: In vivo inhibition of leukotriene-induced bronchoconstriction in guinea pigs, was determined, by administering compound by aerosol route, after 22 min; format: functional, organism-based; procedure, shortened: as §2
Cavia porcellus [17] = assay: In vivo inhibition of leukotriene-induced bronchoconstriction in guinea pigs, was determined, by administering compound by aerosol route, after 77 min; format: functional, organism-based; procedure, shortened: as §2
Cavia porcellus [18] = assay: In vivo inhibition of leukotriene-induced bronchoconstriction in guinea pigs, was determined, by administering compound by aerosol route; format: functional, organism-based
Procedure, shortened: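 Urethane-anesthetized male guinea pigs were given propranolol 0.1 mg/kg i.v. 5 min before aerosol. Spontaneously breathing animals inhaled an NaOH-neutralized aqueous drug solution (varied % w/v) or distilled water for 5 min from an ultrasonic nebulizer, then were challenged with i.v. LTE. Tracheal pressure change was compared across 3 control and 5 treated animals. IC50 came from log concentration–response regression over ≥3 concentrations in the 10–90% range.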

Cavia porcellus [19] = species on record: Cavia porcellus; assay: In vitro inhibition of SRS-A-induced contractions in guinea pig ileum; format: functional
Cavia porcellus [20] = assay: In vivo inhibition of leukotriene-induced bronchoconstriction in guinea pigs, was determined, by administering compound by aerosol route, after 9 min; format: functional, organism-based; procedure, shortened: as §2
Cavia porcellus [21] = assay: In vivo inhibition of leukotriene-induced bronchoconstriction in guinea pigs, was determined, by administering compound by aerosol route, after 30 min; format: functional, organism-based; procedure, shortened: as §2
Cavia porcellus [22] = assay: In vivo inhibition of leukotriene-induced bronchoconstriction in guinea pigs, was determined, by administering 10 mg/kg of compound intravenously.; format: functional; details: route intravenous; procedure, shortened: as §1
Cavia porcellus [23] = assay: In vivo inhibition of leukotriene-induced bronchoconstriction in guinea pigs, was determined, by administering compound by aerosol route, after 14 min; format: functional, organism-based; procedure, shortened: as §2
Cavia porcellus [24] = assay: In vivo inhibition of leukotriene-induced bronchoconstriction in guinea pigs, was determined, by administering compound by aerosol route, after 7 min; format: functional, organism-based; procedure, shortened: as §2
Cavia porcellus [25] = assay: In vivo inhibition of leukotriene-induced bronchoconstriction in guinea pigs, was determined, by administering compound by aerosol route, after 90 min; format: functional, organism-based; procedure, shortened: as §2
Cavia porcellus [26] = species on record: Cavia porcellus; assay: Inhibitory potency against leukotriene C4 (LTC) induced bronchoconstriction in guinea pigs; format: functional, organism-based; procedure, shortened: as §3
Cavia porcellus [27] = assay: In vivo inhibition of leukotriene-induced bronchoconstriction in guinea pigs, was determined, by administering compound by aerosol route, after 73 min; format: functional, organism-based; procedure, shortened: as §2
Cavia porcellus [28] = species on record: Cavia porcellus; assay: Inhibitory potency against leukotriene D4 (LTD) induced bronchoconstriction in guinea pigs; format: functional, organism-based; procedure, shortened: as §3
Cavia porcellus [29] = assay: In vivo inhibition of leukotriene-induced bronchoconstriction in guinea pigs, was determined, by administering compound by aerosol route, after 42 min; format: functional, organism-based; procedure, shortened: as §2
Cavia porcellus [30] = assay: In vivo inhibition of leukotriene-induced bronchoconstriction in guinea pigs, was determined, by administering compound by aerosol route, after 45 min; format: functional, organism-based; procedure, shortened: as §2

Structure (SMILES)	IC50 [3]	IC50 (Cavia porcellus [5])	IC50 (Cavia porcellus [6])	IC50 (Cavia porcellus [7])	inhibition in vivo at 10 mg/kg (Cavia porcellus [1])	other results
CCCc1c(OCCOCCOc2c(C(C)=O)ccc(OCCCC(=O)O)c2CCC)ccc(C(C)=O)c1O	100 nM				91%	IC50 (Cavia porcellus [2]): 0.22 % conc
CCCc1c(OCCCOCCCOc2c(C(C)=O)ccc(OCCCC(=O)O)c2CCC)ccc(C(C)=O)c1O	200 nM	1 % conc	0.01 % conc	> 1 % conc	93%	IC50 (Cavia porcellus [8]): 0.19 % conc; IC50 (Cavia porcellus [9]): 0.15 % conc; IC50 (Cavia porcellus [10]): 0.01 % conc
CCCc1c(OCCCOc2ccc3ccc(OCC(=O)O)cc3c2)ccc(C(C)=O)c1O	300 nM					inhibition (Cavia porcellus [11]): inactive; IC50 (Cavia porcellus [12]): 0.46 % conc
CCCc1c(OCCCOc2c(C(C)=O)ccc(OCCCCCC(=O)O)c2CCC)ccc(C(C)=O)c1O	1000 nM				91%	IC50 (Cavia porcellus [14]): 0.02 % conc
CCCc1c(OCCCCCOc2c(C(C)=O)ccc(OCCCC(=O)O)c2CCC)ccc(C(C)=O)c1O	1000 nM	> 1 % conc	0.01 % conc	0.9 % conc	92%	IC50 (Cavia porcellus [8]): 0.57 % conc; IC50 (Cavia porcellus [9]): 0.16 % conc; IC50 (Cavia porcellus [15]): 0.01 % conc
CCCc1c(OCCCOc2c(C(C)=O)ccc(OCCCC(=O)O)c2CCC)ccc(C(C)=O)c1O	200 nM				97%	IC50 (Cavia porcellus [16]): 0.18 % conc
CCCc1c(OCC(O)COc2ccc3c(=O)cc(C(=O)O)oc3c2CCC)ccc(C(C)=O)c1O (configuration not stated) [FPL-55712]		> 1 % conc	0.79 % conc	> 1 % conc	98%	IC50 (Cavia porcellus [8]): 0.5 % conc; IC50 (Cavia porcellus [9]): > 3 % conc; IC50 (Cavia porcellus [17]): 0.79 % conc
CCCc1c(OCCOCCOCCOc2c(C(C)=O)ccc(OCCCC(=O)O)c2CCC)ccc(C(C)=O)c1O					57%	IC50 (Cavia porcellus [19]): 500 nM; IC50 (Cavia porcellus [18]): 1 % conc
CCCc1c(OCCCOCCCOc2c(C(C)=O)ccc(OCC(=O)O)c2CCC)ccc(C(C)=O)c1O	400 nM				91%	IC50 (Cavia porcellus [21]): 0.1 % conc
CCCc1c(OCCCOc2ccc3ccc(OCCCC(=O)O)cc3c2)ccc(C(C)=O)c1O	5000 nM					inhibition in vivo at 10 mg/kg (Cavia porcellus [22]): 75%; IC50 (Cavia porcellus [18]): 1 % conc
CCCc1c(OCCOCCOc2c(C(C)=O)ccc(OCC(=O)O)c2CCC)ccc(C(C)=O)c1O	200 nM				86%	IC50 (Cavia porcellus [23]): 0.02 % conc
CCCc1c(OCCCCCOc2ccc3ccc(OCC(=O)O)cc3c2C(C)=O)ccc(C(C)=O)c1O	200 nM				60%	IC50 (Cavia porcellus [24]): 0.14 % conc
CCCc1c(OCCCOc2c(C(C)=O)ccc(OCC(=O)O)c2CCC)ccc(C(C)=O)c1O	2000 nM				95%	IC50 (Cavia porcellus [25]): 0.07 % conc
CCCc1c(OCCOCCOCCOc2c(C(C)=O)ccc(OCC(=O)O)c2CCC)ccc(C(C)=O)c1O		> 1 % conc	0.04 % conc	0.8 % conc	85%	IC50 (Cavia porcellus [29]): 0.04 % conc; IC50 (Cavia porcellus [19]): 1000 nM; IC50 (Cavia porcellus [8]): 0.19 % conc; IC50 (Cavia porcellus [9]): 0.36 % conc

Further lines, with some results ahead:

IC50 [3]	IC50 (Cavia porcellus [5])	IC50 (Cavia porcellus [6])	IC50 (Cavia porcellus [7])	Structure (SMILES)	inhibition in vivo at 10 mg/kg (Cavia porcellus [1])	other results
500 nM				CCCc1c(OCCCOc2cccc(OCC(=O)O)c2)ccc(C(C)=O)c1O	64%	IC50 (Cavia porcellus [4]): 0.07 % conc
200 nM	> 1 % conc	0.02 % conc	> 1 % conc	CCCc1c(OCCCOc2ccc3ccc(OCC(=O)O)cc3c2C(C)=O)ccc(C(C)=O)c1O	90%	IC50 (Cavia porcellus [13]): 0.02 % conc; IC50 (Cavia porcellus [8]): 0.32 % conc; IC50 (Cavia porcellus [9]): 0.22 % conc
200 nM				CCCc1c(OCCOCCOc2c(C(C)=O)ccc(OCCCCCC(=O)O)c2CCC)ccc(C(C)=O)c1O	91%	IC50 (Cavia porcellus [18]): 1 % conc
80 nM				CCCc1c(OCCCOc2ccc3ccc(OCCCC(=O)O)cc3c2C(C)=O)ccc(C(C)=O)c1O	93%	IC50 (Cavia porcellus [20]): 0.61 % conc
	> 1 % conc	0.04 % conc	0.8 % conc	CCCc1c(OCCOCCOCCOCCOc2c(C(C)=O)ccc(OCC(=O)O)c2CCC)ccc(C(C)=O)c1O	90%	IC50 (Cavia porcellus [26]): 1.3 % conc; IC50 (Cavia porcellus [19]): 300 nM; IC50 (Cavia porcellus [27]): 0.04 % conc; IC50 (Cavia porcellus [28]): 0.18 % conc
500 nM				CCCc1c(OCCCCOCCCCOc2c(C(C)=O)ccc(OCC(=O)O)c2CCC)ccc(C(C)=O)c1O	54%	IC50 (Cavia porcellus [30]): 0.1 % conc
100 nM	1 % conc	0.02 % conc	> 1 % conc	CCCc1c(OCCCCCOc2c(C(C)=O)ccc(OCC(=O)O)c2CCC)ccc(C(C)=O)c1O	73%	IC50 (Cavia porcellus [14]): 0.02 % conc; IC50 (Cavia porcellus [8]): 0.13 % conc; IC50 (Cavia porcellus [9]): 0.11 % conc
